# Measured values published in article PMC7299178 (Angewandte Chemie (International ed. in English), 2019).
# Columns and labels:
# [1] = molecular target: thermolysin (Bacillus thermoproteolyticus, UniProt P00800)
# [2] = Micelle size in water by TEM and DLS; type: physicochemical
# Summary of the method: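 Test material was a linear-brush diblock copolymer (PMMA block plus a peptide-acrylamide/DMA brush block), self-assembled into micelles in water. Particle diameter was measured by TEM imaging, and hydrodynamic diameter by DLS. TEM images were also taken after thermolysin treatment (thermolysin cleaves the Gly–Leu amide bond of the peptide side chains).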
# thermolysin, sequence (P00800 233-548, species assumed): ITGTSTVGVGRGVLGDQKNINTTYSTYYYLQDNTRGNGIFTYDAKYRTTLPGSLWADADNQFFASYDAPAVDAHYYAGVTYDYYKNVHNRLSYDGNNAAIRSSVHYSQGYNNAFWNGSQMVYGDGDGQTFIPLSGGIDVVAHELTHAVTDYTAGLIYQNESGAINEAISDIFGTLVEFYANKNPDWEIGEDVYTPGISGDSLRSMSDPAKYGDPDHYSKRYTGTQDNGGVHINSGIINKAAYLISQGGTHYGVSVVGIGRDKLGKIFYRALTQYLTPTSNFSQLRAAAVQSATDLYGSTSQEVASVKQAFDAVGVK
substance,measurement,setting,value
PMMA90-b-poly(PepAm21-co-DMA63) [P8],morphology change of micelles upon treatment with thermolysin,"[1]; TEM and DLS, spherical micelles before treatment",underwent a phase transition into a worm-like phase
same,change of particle diameter with deactivated thermolysin,"[1]; same cleavage conditions, thermolysin pretreated with ethylenediaminetetraacetic acid, DLS",no change in diameter
same,hydrodynamic diameter (DLS),"[2]; micelles in water, dynamic light scattering",28 nm
same,micelle diameter (TEM),"[2]; spherical micelles assembled in water, transmission electron microscope",24 nm
